Test [1] deals with Tobacco mosaic virus. Briefly: Antiviral activity against Tobacco mosaic virus (TMV) inoculated on 500 ug/mL compound smeared Nicotiana tabacum leaves assessed as protective effect against viral infection measured 3 to 4 days post viral infection. Type of test: functional. In outline:
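Half-leaf assay on same-age growing Nicotiana tabacum leaves: compound solution smeared on left half, solvent on right half as control. After 12 h, leaves scattered with silicon carbide were brush-inoculated with TMV at 6 × 10^-3 mg/mL. Local lesions were counted 3–4 d post-inoculation, three repetitions. Inhibition % = (control mean lesions − treated mean lesions)/control mean lesions × 100.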

The subject of test [2] is Tobacco mosaic virus. Put plainly: Antiviral activity against Tobacco mosaic virus (TMV) pre-treated with 500 ug/mL compound for 30 min followed by inoculation on left side of Nicotiana tabacum leaves assessed as virus inactivation effect measured 3 to 4 days post viral infection. Type of test: functional. The essentials: (§1)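 Inactivation assay on N. tabacum leaves, with a solvent–virus mixture inoculated as control. Local lesion numbers were recorded 3–4 d after inoculation, three repetitions per compound. Inhibition % was derived from mean lesion counts relative to control.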

In test [3] the test system is Tobacco mosaic virus. Put plainly: Antiviral activity against Tobacco mosaic virus (TMV) inoculated on whole Nicotiana tabacum leaves followed by smearing with 500 ug/mL compound solution on left side of leaves assessed as viral infection curative effect measured 3 to 4 days post viral infection. Type of test: functional. The essentials: (§2)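 Whole same-age growing N. tabacum leaves were dip-inoculated with TMV at 6 × 10^-3 mg/mL, then washed with water and dried. Compound solution was smeared on left half, solvent on right half as control. Local lesions were counted 3–4 d after inoculation, three repetitions per compound. Inhibition % = (control mean lesions − treated mean lesions)/control mean lesions × 100.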

Test [4] concerns Tobacco mosaic virus. Put plainly: Antiviral activity against Tobacco mosaic virus (TMV) pre-treated with 125 ug/mL compound for 30 min followed by inoculation on left side of Nicotiana tabacum leaves assessed as virus inactivation effect measured 3 to 4 days post viral infection. The test is classed as functional. In outline:
as §1

The test system of test [5] is Tobacco mosaic virus. Briefly: Antiviral activity against Tobacco mosaic virus (TMV) inoculated on whole Nicotiana tabacum leaves followed by smearing with compound solution on left side of leaves assessed as viral infection curative effect measured 3 to 4 days post viral infection. Type of test: functional, organism-based. In outline:
as §2

The test system of test [6] is Tobacco mosaic virus. Put plainly: Antiviral activity against Tobacco mosaic virus (TMV) inoculated on whole Nicotiana tabacum leaves followed by smearing with 250 ug/mL compound solution on left side of leaves assessed as viral infection curative effect measured 3 to 4 days post viral infection. The test is classed as functional. The essentials:
as §2

Test [7] deals with Tobacco mosaic virus. Put plainly: Antiviral activity against Tobacco mosaic virus (TMV) pre-treated with 250 ug/mL compound for 30 min followed by inoculation on left side of Nicotiana tabacum leaves assessed as virus inactivation effect measured 3 to 4 days post viral infection. The test is classed as functional. The essentials: as §1
In test [8] the test system is Tobacco mosaic virus. Briefly: Antiviral activity against Tobacco mosaic virus (TMV) pre-treated with 62.5 ug/mL compound for 30 min followed by inoculation on left side of Nicotiana tabacum leaves assessed as virus inactivation effect measured 3 to 4 days post viral infection. Type of test: functional. In outline: as §1
In test [9] the test system is Tobacco mosaic virus. Put plainly: Antiviral activity against Tobacco mosaic virus (TMV) inoculated on whole Nicotiana tabacum leaves followed by smearing with 125 ug/mL compound solution on left side of leaves assessed as viral infection curative effect measured 3 to 4 days post viral infection. The test is classed as functional. The essentials: as §2
Test [10] relates to Tobacco mosaic virus. Put plainly: Antiviral activity against Tobacco mosaic virus (TMV) pre-treated with compound for 30 min followed by inoculation on left side of Nicotiana tabacum leaves assessed as virus inactivation effect measured 3 to 4 days post viral infection. The test is classed as functional, organism-based. The essentials:
as §1

Converted amounts (≈) assume the structure as drawn.

As usually defined, the EC50 is the concentration at which the effect is half-maximal.

Take `CCOP(=O)(OCC)C(NC(=O)c1cccc(F)c1)c1ccccc1F` (configuration not stated): the results for the Activity in the test with Tobacco mosaic virus [1], with Tobacco mosaic virus [2] and with Tobacco mosaic virus [3] were 41%, 70.7% and 6.2%, respectively.

As to `CCOP(=O)(OCC)C(NC(=O)c1ccccc1C(F)(F)F)c1ccccc1F` (configuration not stated), the values for the Activity in the test on Tobacco mosaic virus [1], with Tobacco mosaic virus [2] and in the test on Tobacco mosaic virus [3] were 39.2%, 62.2% and 2.1%, respectively.

Take `CCOP(=O)(OCC)C(NC(=O)c1ccccc1Cl)c1ccccc1F` (configuration not stated): the Activity is reported as 40.9% in the test with Tobacco mosaic virus [1], 39% in the test with Tobacco mosaic virus [2] and 19.7% with Tobacco mosaic virus [3].

As for `CCOP(=O)(OCC)C(NC(=O)/C=C/c1ccccc1)c1ccccc1F` (configuration not stated), the Activity came to 39% in the test with Tobacco mosaic virus [1], 51.5% in the test with Tobacco mosaic virus [2] and 22.4% with Tobacco mosaic virus [3].

Consider `CCOP(=O)(OCC)C(NC(=O)c1cc(OC)c(OC)c(OC)c1)c1ccccc1F` (configuration not stated), for which the figures for the Activity with Tobacco mosaic virus [1], in the test with Tobacco mosaic virus [2] and in the test on Tobacco mosaic virus [3] were 41.2%, 33.7% and 17.1%, respectively.

Consider `CCOP(=O)(OCC)C(NC(=O)c1ccccc1F)c1ccccc1F` (configuration not stated), for which the values for the Activity with Tobacco mosaic virus [1], in the test on Tobacco mosaic virus [2] and in the test on Tobacco mosaic virus [3] were 50%, 80% and 20.8%, respectively.

Consider `CCOP(=O)(OCC)C(NC(=O)/C=C/c1ccccc1)c1ccccc1` (configuration not stated) [(E)-DIETHYL CINNAMAMIDO(PHENYL)METHYLPHOSPHONATE], for which the Activity with Tobacco mosaic virus [4] is 61.2%; in the test on Tobacco mosaic virus [6], 39.9%; in the test with Tobacco mosaic virus [1] it was 58.7%; in the test with Tobacco mosaic virus [2], 88.2%; in the test on Tobacco mosaic virus [7] it was 79.9%; in the test with Tobacco mosaic virus [3], 50%. Further, the Activity came out at 49.1% in the test with Tobacco mosaic virus [8] and 32.3% in the test on Tobacco mosaic virus [9]. Besides, the EC50 worked out at 439 µg/mL (≈ 1180 µM) in the test with Tobacco mosaic virus [5] and 65.2 µg/mL (≈ 175 µM) in the test with Tobacco mosaic virus [10].

`CCOP(=O)(OCC)C(NC(=O)c1ccccc1)c1ccccc1F` (configuration not stated) [DIETHYL BENZAMIDO(2-FLUOROPHENYL)METHYLPHOSPHONATE]: the figures for the Activity with Tobacco mosaic virus [1], with Tobacco mosaic virus [2] and in the test with Tobacco mosaic virus [3] were 43.1%, 70% and 32.2%, respectively.

As to `CCOP(=O)(OCC)C(NC(=O)c1ccccc1)c1ccccc1` (configuration not stated) [DIETHYL BENZAMIDO(PHENYL)METHYLPHOSPHONATE], the Activity in the test with Tobacco mosaic virus [1] stood at 39.1%; with Tobacco mosaic virus [2], 42.4%; with Tobacco mosaic virus [3], 8.7%.

Regarding `CCOP(=O)(OCC)C(NC(=O)c1ccccc1C(F)(F)F)c1ccccc1` (configuration not stated) [DIETHYL PHENYL(2-(TRIFLUOROMETHYL)BENZAMIDO)METHYLPHOSPHONATE], the Activity with Tobacco mosaic virus [1] is given as 41.1%; in the test with Tobacco mosaic virus [2], 45.3%; in the test with Tobacco mosaic virus [3], 2.4%.

Take `CCOP(=O)(OCC)C(NC(=O)c1cc(OC)c(OC)c(OC)c1)c1ccccc1` (configuration not stated) [DIETHYL PHENYL(3,4,5-TRIMETHOXYBENZAMIDO)METHYLPHOSPHONATE]: the Activity with Tobacco mosaic virus [1] stood at 42%; with Tobacco mosaic virus [2] it was 45.6%; with Tobacco mosaic virus [3], 35.6%.

`CCOP(=O)(OCC)C(NC(=O)c1ccccc1Cl)c1ccccc1` (configuration not stated) [DIETHYL(2-CHLOROBENZAMIDO)(PHENYL)METHYLPHOSPHONATE]: the Activity in the test with Tobacco mosaic virus [4] came to 60.9%; with Tobacco mosaic virus [1], 58%; in the test with Tobacco mosaic virus [2] it was 90.6%; with Tobacco mosaic virus [7], 82.2%; in the test on Tobacco mosaic virus [3], 19%; with Tobacco mosaic virus [8] it was 59%. Also, in the test with Tobacco mosaic virus [10], the EC50 was 60 µg/mL (≈ 157 µM).

As for `CCOP(=O)(OCC)C(NC(=O)c1ccccc1F)c1ccccc1` (configuration not stated) [DIETHYL(2-FLUOROBENZAMIDO)(PHENYL)METHYLPHOSPHONATE], the Activity came to 47.2% in the test on Tobacco mosaic virus [4]; 49% with Tobacco mosaic virus [6]; 42% in the test with Tobacco mosaic virus [1]; 78% in the test with Tobacco mosaic virus [2]; 70.9% in the test with Tobacco mosaic virus [7]; 53.6% with Tobacco mosaic virus [3]. Besides, the Activity with Tobacco mosaic virus [8] was determined as 36.7%; in the test on Tobacco mosaic virus [9] it was 34%. For the same compound, the concentration for a half-maximal effect (EC50) with Tobacco mosaic virus [5] was found to be 256 µg/mL (≈ 700 µM); in the test with Tobacco mosaic virus [10] it was 119 µg/mL (≈ 326 µM).

Consider `CCOP(=O)(OCC)C(NC(=O)c1cccc(F)c1)c1ccccc1` (configuration not stated) [DIETHYL(3-FLUOROBENZAMIDO)(PHENYL)METHYLPHOSPHONATE], for which the Activity with Tobacco mosaic virus [1] was 56%; in the test on Tobacco mosaic virus [2] it was 82.1%; in the test with Tobacco mosaic virus [3] it was 24.6%.

For `CCOP(=O)(OCC)C(NC(=O)c1ccc(F)cc1)c1ccccc1` (configuration not stated) [DIETHYL(4-FLUOROBENZAMIDO)(PHENYL)METHYLPHOSPHONATE], the Activity in the test on Tobacco mosaic virus [4] is recorded as 76.1%; in the test on Tobacco mosaic virus [1] it was 65.7%; in the test with Tobacco mosaic virus [2], 99.1%; with Tobacco mosaic virus [7] it was 100%; with Tobacco mosaic virus [3] it was 19.2%; with Tobacco mosaic virus [8], 70%. Also, in the test on Tobacco mosaic virus [10], the EC50 was found to be 54.8 µg/mL (≈ 150 µM).

On to `CCCOP(=O)(OCCC)C(NC(=O)c1ccccc1)c1ccccc1` (configuration not stated) [DIPROPYL BENZAMIDO(PHENYL)METHYLPHOSPHONATE], for which the Activity is listed as 23% in the test on Tobacco mosaic virus [4]; 23.9% in the test on Tobacco mosaic virus [6]; 49.9% in the test with Tobacco mosaic virus [1]; 78.9% with Tobacco mosaic virus [2]; 51% with Tobacco mosaic virus [7]; 42% in the test on Tobacco mosaic virus [3]. Besides, the Activity with Tobacco mosaic virus [8] was 10%; with Tobacco mosaic virus [9], 14%. Also, the concentration for a half-maximal effect (EC50) with Tobacco mosaic virus [5] was 560 µg/mL (≈ 1490 µM); with Tobacco mosaic virus [10], 279 µg/mL (≈ 743 µM).

Turning to `CCCOP(=O)(OCCC)C(NC(=O)c1ccccc1C(F)(F)F)c1ccccc1` (configuration not stated) [DIPROPYL PHENYL(2-(TRIFLUOROMETHYL)BENZAMIDO)METHYLPHOSPHONATE], the Activity in the test on Tobacco mosaic virus [4] stood at 39.2%; in the test on Tobacco mosaic virus [6], 38%; in the test with Tobacco mosaic virus [1] it was 44%; in the test with Tobacco mosaic virus [2] it was 80%; with Tobacco mosaic virus [7], 60%; with Tobacco mosaic virus [3], 53.7%. For the same compound, the Activity in the test on Tobacco mosaic virus [8] is reported as 31.2%; in the test on Tobacco mosaic virus [9] it was 31.6%. Moreover, the 50% effective concentration (EC50) with Tobacco mosaic virus [5] came out at 422 µg/mL (≈ 952 µM); in the test on Tobacco mosaic virus [10] it was 199 µg/mL (≈ 449 µM).

As to `CCCOP(=O)(OCCC)C(NC(=O)c1cc(OC)c(OC)c(OC)c1)c1ccccc1` (configuration not stated) [DIPROPYL PHENYL(3,4,5-TRIMETHOXYBENZAMIDO)METHYLPHOSPHONATE], the Activity in the test on Tobacco mosaic virus [4] worked out at 30.3%; in the test with Tobacco mosaic virus [6], 50.6%; in the test on Tobacco mosaic virus [1] it was 58.8%; in the test with Tobacco mosaic virus [2], 83.4%; with Tobacco mosaic virus [7] it was 61%; in the test with Tobacco mosaic virus [3], 55%. Further, the Activity came to 28.8% with Tobacco mosaic virus [8] and 40.9% in the test on Tobacco mosaic virus [9]. In addition, the half-maximal effective concentration (EC50) in the test with Tobacco mosaic virus [5] is 250 µg/mL (≈ 537 µM); with Tobacco mosaic virus [10] it was 210 µg/mL (≈ 451 µM).

As to `CCCOP(=O)(OCCC)C(NC(=O)c1cccc(F)c1)c1ccccc1` (configuration not stated) [DIPROPYL(3-FLUOROBENZAMIDO)(PHENYL)METHYLPHOSPHONATE], the Activity in the test with Tobacco mosaic virus [4] came to 46%; in the test with Tobacco mosaic virus [6], 21%; in the test on Tobacco mosaic virus [1], 50.9%; with Tobacco mosaic virus [2], 86.6%; in the test on Tobacco mosaic virus [7] it was 65%; in the test on Tobacco mosaic virus [3], 43%. Further, the results for the Activity with Tobacco mosaic virus [8] and in the test with Tobacco mosaic virus [9] were 40.1% and 12.9%, respectively. For the same compound, the EC50 in the test with Tobacco mosaic virus [5] came to 546 µg/mL (≈ 1390 µM); in the test with Tobacco mosaic virus [10], 150 µg/mL (≈ 381 µM).

`CNCC(=O)N[C@@H](CO)C(=O)N[C@H]1[C@H](O)[C@@H](O)[C@H](n2ccc(N)nc2=O)O[C@@H]1C(N)=O` [NINGNANMYCIN]: the Activity with Tobacco mosaic virus [4] was 78.4%; with Tobacco mosaic virus [6], 51%; in the test on Tobacco mosaic virus [1], 60.2%; with Tobacco mosaic virus [2], 100%; in the test on Tobacco mosaic virus [7], 100%; in the test with Tobacco mosaic virus [3], 55.4%. Moreover, the Activity was determined as 69% in the test with Tobacco mosaic virus [8] and 40.9% in the test on Tobacco mosaic virus [9]. The figures for the concentration giving a half-maximal response (EC50) in the test on Tobacco mosaic virus [5] and with Tobacco mosaic virus [10] were 246 µg/mL (≈ 555 µM) and 55.6 µg/mL (≈ 125 µM), respectively.

Source of the values: ChEMBL document CHEMBL3046095, “Synthesis and antiviral activities of amide derivatives containing the alpha-aminophosphonate moiety” (J Agric Food Chem, 2008).
